# Like-named read-outs stand apart in the source and are kept apart here.
# What was measured:
# [1] = tested on: canalicular membrane of rat hepatocytes; conditions: cited from earlier work
# Caco-2 cells [2] = type: in vitro ADME, human; conditions: for Clcdf,ap, efflux clearance of CDF across the apical membrane, parameter estimate (% RSE) / Clcdf,bl, efflux clearance of CDF across the basolateral membrane, parameter estimate (% RSE) / Clhydrolysis, intracellular hydrolysis of CDFDA, parameter estimate (% RSE): control; for β-adjustment factor for enhancement of CDFDA hydrolysis clearance (Clhydrolysis), estimate (% RSE): Equation 2; for model predicted effect on CDF clearance across the apical membrane: co-exposure with agent; for β-adjustment factor for enhancement of basolateral membrane clearance (Clcdf,bl), estimate (% RSE): Equation 2, agent 10, 30, 100 μM
# Caco-2 cells [3] = type: in vitro ADME, human; conditions: for fraction of CDF in the basolateral compartment / fraction of CDF in the cell compartment at 120-minutes: average; for fraction of CDF present in the apical compartment / total CDF production, % of the CDFDA dose: mean ± standard deviation
# Caco-2 cells [4] = experiment: CDF transport across Caco-2 monolayers following CDF dosing; type: in vitro ADME, human
# How it was run: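 Caco-2 cells (passages 32–58) were grown 18–24 days on collagen-coated 0.4 μm PTFE Transwells. They were pre-incubated 30 min in pH 7.4 transport buffer with 0.1% DMSO/0.1% ethanol, then given 5 μM CDF apically or basolaterally at 37°C with 150 rpm shaking. CDF was quantified against 7.8–1000 nM standards. Clearance = transport rate/mean initial–final donor concentration. A two-compartment passive paracellular population model was fitted by QRPEM, 13 filters per direction.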
# [5] = cited from earlier work
# [6] = tested on: CDFDA hydrolysis in Caco-2 cell homogenates; conditions: cited from earlier work; for effect on CDFDA hydrolysis in Caco-2 cell homogenates: 100 μM
# Caco-2 cells [7] = conditions: % of dose, cited from earlier work
# [8] = CDFDA hydrolysis in transport buffer; type: physicochemical; conditions: 37°C
# Caco-2 cells [9] = conditions: contemporaneous studies; cited from earlier work
# [10] = apical dosing 5 μM CDFDA, 500 simulations
# [11] = basolateral dosing 5 μM CDFDA, 500 simulations
# [12] = control experiments, CDFDA dosing
# [13] = apical 5 μM CDFDA with 100 μM agent
# [14] = apical 5 μM CDFDA with 100 μM agent, 9 filters
# [15] = basolateral 5 μM CDFDA with 100 μM agent
# [16] = basolateral 5 μM CDFDA with 100 μM agent, 9 filters
# [17] = apical 5 μM CDFDA alone (Control)
# [18] = basolateral 5 μM CDFDA alone (Control)
molecule,measurement,setting,value
"5 (and 6)-Carboxy-2′,7′-Dichloroflourescein [CDF]",Km,"[1]; read-out: Km, high affinity state, Sprague-Dawley rats",3 µM
same,Km,"[1]; read-out: Km, high affinity state, Wistar rats",9 µM
same,Km,"[1]; read-out: Km, low affinity state, Sprague-Dawley rats",192 µM
same,Km,"[1]; read-out: Km, low affinity state, Wistar rats",69 µM
same,ratio of basolateral to apical dosing transcellular CDF clearance,Caco-2 cells [2]; Equations 3a–b with 3-compartment model estimates,2.9
same,"simulated intracellular CDF concentration, average",Caco-2 cells [2]; apical CDFDA dosing,10 µM
same,"Clcdf,ap, bootstrap analysis median (90% confidence interval)",Caco-2 cells [2]; [10],2.2 × 10^−5 (1.7 – 2.6 × 10^−5) mL/min
same,"Clcdf,bl, bootstrap analysis median (90% confidence interval)",Caco-2 cells [2]; [10],1.3 × 10^−5 (1.2 – 1.4 × 10^−5) mL/min
same,"Clcdf,ap, efflux clearance of CDF across the apical membrane, parameter estimate (% RSE)",Caco-2 cells [2]; apical dosing 5 μM CDFDA,8.4 × 10^−5 (<0.1) mL/min
same,"Clcdf,bl, efflux clearance of CDF across the basolateral membrane, parameter estimate (% RSE)",Caco-2 cells [2]; apical dosing 5 μM CDFDA,5.6 × 10^−5 (0.1) mL/min
same,"simulated intracellular CDF concentration, average",Caco-2 cells [2]; basolateral CDFDA dosing,24 µM
same,"Clcdf,ap, bootstrap analysis median (90% confidence interval)",Caco-2 cells [2]; [11],8.3 × 10^−5 (7.1 – 10.8 × 10^−5) mL/min
same,"Clcdf,bl, bootstrap analysis median (90% confidence interval)",Caco-2 cells [2]; [11],5.1 × 10^−5 (3.8 – 6.7 × 10^−5) mL/min
same,"Clcdf,ap, efflux clearance of CDF across the apical membrane, parameter estimate (% RSE)",Caco-2 cells [2]; basolateral dosing 5 μM CDFDA,8.5 × 10^−5 (0.2) mL/min
same,"Clcdf,bl, efflux clearance of CDF across the basolateral membrane, parameter estimate (% RSE)",Caco-2 cells [2]; basolateral dosing 5 μM CDFDA,5.2 × 10^−5 (0.2) mL/min
same,fold larger apical versus basolateral membrane CDF clearance,Caco-2 cells [2]; following both apical and basolateral dosing,approximately 1.5 fold
same,fraction of CDF in the basolateral compartment,Caco-2 cells [3]; apical CDFDA dosing,1.1%
same,fraction of CDF in the cell compartment at 120-minutes,Caco-2 cells [3]; apical CDFDA dosing,1.5%
same,fraction of CDF present in the apical compartment,"Caco-2 cells [3]; apical CDFDA dosing, n = 16 occasions",4.0 ± 2.33%
same,fraction of CDF in the basolateral compartment,Caco-2 cells [3]; basolateral CDFDA dosing,1.0%
same,fraction of CDF in the cell compartment at 120-minutes,Caco-2 cells [3]; basolateral CDFDA dosing,1.3%
same,fraction of CDF present in the apical compartment,Caco-2 cells [3]; basolateral CDFDA dosing,1.9 ± 1.24%
same,"mean ratio of CDF cell content, basolateral versus apical dosing",Caco-2 cells [3]; [12],2.9
same,"mean ratio of CDF flux, basolateral versus apical dosing",Caco-2 cells [3]; [12],2.9
same,"CDF clearance across Caco-2 cells, model based analysis, AB/BA combined, population estimate (RSE,%)","Caco-2 cells [4]; 5 μM CDF, simultaneous modeling of AB and BA directions",1.6 × 10^−5 (11.7) mL/min
same,"CDF clearance across Caco-2 cells, model independent analysis, AB, mean (CV,%)","Caco-2 cells [4]; apical exposure to 5 μM CDF, 5 occasions, 13 filters",1.6 × 10^−5 (30.3) mL/min
same,"CDF clearance across Caco-2 cells, model based analysis, AB, population estimate (RSE,%)","Caco-2 cells [4]; apical exposure to 5 μM CDF, two-compartment model",1.3 × 10^−5 (19.0) mL/min
same,"CDF clearance across Caco-2 cells, model independent analysis, BA, mean (CV,%)","Caco-2 cells [4]; basolateral exposure to 5 μM CDF, 5 occasions, 13 filters",2.1 × 10^−5 (3.3) mL/min
same,"CDF clearance across Caco-2 cells, model based analysis, BA, population estimate (RSE,%)","Caco-2 cells [4]; basolateral exposure to 5 μM CDF, two-compartment model",2.0 × 10^−5 (10.9) mL/min
same,protein binding,[5],15 – 20%
O=c1c(-c2ccc(O)cc2)coc2cc(O)cc(O)c12 [Genistein],model predicted effect on CDF efflux,"Caco-2 cells [2]; CDFDA dosing, genistein exposure",no predicted effects
same,"β-adjustment factor for enhancement of CDFDA hydrolysis clearance (Clhydrolysis), estimate (% RSE)",Caco-2 cells [2]; apical CDFDA dosing,6.9 × 10^−3 (<0.1)
same,"β-adjustment factor for enhancement of CDFDA hydrolysis clearance (Clhydrolysis), estimate (% RSE)",Caco-2 cells [2]; basolateral CDFDA dosing,2.8 × 10^−2 (0.6)
same,"AB Donor (apical) CDF at 120 minutes, mean",Caco-2 cells [3]; [13],301 pmoles/well
same,"AB Intracellular CDF at 120 minutes, mean",Caco-2 cells [3]; [13],85 pmoles/well
same,"AB directional CDF flux, mean",Caco-2 cells [3]; [14],1.25 pmol/min
same,"BA Donor (basolateral) CDF at 120 minutes, mean",Caco-2 cells [3]; [15],427 pmoles/well
same,"BA Intracellular CDF at 120 minutes, mean",Caco-2 cells [3]; [15],134 pmoles/well
same,"BA directional CDF flux, mean",Caco-2 cells [3]; [16],2.68 pmol/min
same,effect on CDFDA hydrolysis observed in vitro,[6],stimulation of CDFDA hydrolysis
CN(C)C(=O)CCSC(SCCC(=O)O)c1cccc(/C=C/c2ccc3ccc(Cl)cc3n2)c1 (stereo not shown) [MK-571],fold increase of basolateral membrane CDF clearance,"Caco-2 cells [2]; 100 μM MK-571, the highest concentration evaluated",up to 2 fold
same,model predicted effect on CDF clearance across the apical membrane,Caco-2 cells [2]; CDFDA dosing,not altered
same,"β-adjustment factor for enhancement of basolateral membrane clearance (Clcdf,bl), estimate (% RSE)",Caco-2 cells [2]; apical CDFDA dosing,1.7 × 10^−2 (<0.1)
same,"β-adjustment factor for enhancement of basolateral membrane clearance (Clcdf,bl), estimate (% RSE)",Caco-2 cells [2]; basolateral CDFDA dosing,2.4 × 10^−2 (0.4)
same,basolateral to apical dosing CDF flux ratio in the presence of MK-571,"Caco-2 cells [3]; CDFDA dosing, control approximately 3",~0.8
same,"AB Donor (apical) CDF at 120 minutes, mean",Caco-2 cells [3]; [13],115 pmoles/well
same,"AB Intracellular CDF at 120 minutes, mean",Caco-2 cells [3]; [13],15 pmoles/well
same,"AB directional CDF flux, mean",Caco-2 cells [3]; [14],0.51 pmol/min
same,"BA Donor (basolateral) CDF at 120 minutes, mean",Caco-2 cells [3]; [15],249 pmoles/well
same,"BA Intracellular CDF at 120 minutes, mean",Caco-2 cells [3]; [15],26 pmoles/well
same,"BA directional CDF flux, mean",Caco-2 cells [3]; [16],0.39 pmol/min
same,effect on CDFDA hydrolysis in Caco-2 cell homogenates,[6],no effect
CC(C)(C)C(=O)OCOP(=O)(COCCn1cnc2c(N)ncnc21)OCOC(=O)C(C)(C)C [adefovir dipivoxil],total metabolite production,Caco-2 cells [7]; apical dosing,93%
same,total metabolite production,Caco-2 cells [7]; basolateral dosing,34%
CDF diacetate [CDFDA],fold larger CDFDA hydrolysis clearance for basolateral versus apical dosing,Caco-2 cells [2],1.8 fold
same,"Clhydrolysis, intracellular hydrolysis of CDFDA, parameter estimate (% RSE)",Caco-2 cells [2]; apical dosing 5 μM CDFDA,8.2 × 10^−4 (<0.1) mL/min
same,"Clhydrolysis, bootstrap analysis median (90% confidence interval)",Caco-2 cells [2]; [11],1.6 × 10^−3 (1.2 – 1.9 × 10^−3) mL/min
same,"Clhydrolysis, intracellular hydrolysis of CDFDA, parameter estimate (% RSE)",Caco-2 cells [2]; basolateral dosing 5 μM CDFDA,1.5 × 10^−3 (0.1) mL/min
same,"AB Donor (apical) CDF at 120 minutes, mean",Caco-2 cells [3]; [17],101 pmoles/well
same,"AB Intracellular CDF at 120 minutes, mean",Caco-2 cells [3]; [17],29 pmoles/well
same,"AB directional CDF flux, mean","Caco-2 cells [3]; apical 5 μM CDFDA alone (Control), 48 filters",0.28 pmol/min
same,"total CDF production, % of the CDFDA dose",Caco-2 cells [3]; apical dosing,6.7 ± 3.10%
same,"BA Donor (basolateral) CDF at 120 minutes, mean",Caco-2 cells [3]; [18],143 pmoles/well
same,"BA Intracellular CDF at 120 minutes, mean",Caco-2 cells [3]; [18],83 pmoles/well
same,"BA directional CDF flux, mean","Caco-2 cells [3]; basolateral 5 μM CDFDA alone (Control), 48 filters",0.81 pmol/min
same,"total CDF production, % of the CDFDA dose",Caco-2 cells [3]; basolateral dosing,4.3 ± 1.21%
same,half-life of CDFDA hydrolysis in transport buffer,[8],> 100 h
same,clearance of CDFDA hydrolysis in transport buffer,[8]; translated from half-life,3e-07 mL/min
Glyceollin,model predicted effect on CDF clearance across the apical membrane,Caco-2 cells [2]; CDFDA dosing,no effect on apical membrane clearance
same,"β-adjustment factor for enhancement of basolateral membrane clearance (Clcdf,bl), estimate (% RSE)",Caco-2 cells [2]; apical CDFDA dosing,2.2 × 10^−2 (<0.1)
same,"β-adjustment factor for enhancement of basolateral membrane clearance (Clcdf,bl), estimate (% RSE)",Caco-2 cells [2]; basolateral CDFDA dosing,1.8 × 10^−2 (2.9)
same,"AB Donor (apical) CDF at 120 minutes, mean",Caco-2 cells [3]; [13],95 pmoles/well
same,"AB Intracellular CDF at 120 minutes, mean",Caco-2 cells [3]; [13],15 pmoles/well
same,"AB directional CDF flux, mean",Caco-2 cells [3]; [14],0.63 pmol/min
same,"BA Donor (basolateral) CDF at 120 minutes, mean",Caco-2 cells [3]; [15],187 pmoles/well
same,"BA Intracellular CDF at 120 minutes, mean",Caco-2 cells [3]; [15],30 pmoles/well
same,"BA directional CDF flux, mean",Caco-2 cells [3]; [16],0.53 pmol/min
same,effect on CDFDA hydrolysis in Caco-2 cell homogenates,[6],no effect
lucifer yellow,lucifer yellow clearance,Caco-2 cells [9],8.7 ± 0.24 × 10^−5 mL/min

# From publication PMC5856607 (Journal of pharmaceutical sciences, 2017)
